Laboratory results published in ChEMBL document CHEMBL4033784, “Discovery of 1,5-Diphenylpyrazole-3-Carboxamide Derivatives as Potent, Reversible, and Selective Monoacylglycerol Lipase (MAGL) Inhibitors” (J Med Chem, 2018).
The source made the active and inactive calls.

Legend:
[1] = biological target: T1, Fatty-acid amide hydrolase 1 (Homo sapiens) (UniProt O00519); test: Inhibition of recombinant human FAAH using AMC arachidonoylamide as substrate at 10 uM after 30 mins by fluorescence assay relative to control
T1 sequence (whole entry): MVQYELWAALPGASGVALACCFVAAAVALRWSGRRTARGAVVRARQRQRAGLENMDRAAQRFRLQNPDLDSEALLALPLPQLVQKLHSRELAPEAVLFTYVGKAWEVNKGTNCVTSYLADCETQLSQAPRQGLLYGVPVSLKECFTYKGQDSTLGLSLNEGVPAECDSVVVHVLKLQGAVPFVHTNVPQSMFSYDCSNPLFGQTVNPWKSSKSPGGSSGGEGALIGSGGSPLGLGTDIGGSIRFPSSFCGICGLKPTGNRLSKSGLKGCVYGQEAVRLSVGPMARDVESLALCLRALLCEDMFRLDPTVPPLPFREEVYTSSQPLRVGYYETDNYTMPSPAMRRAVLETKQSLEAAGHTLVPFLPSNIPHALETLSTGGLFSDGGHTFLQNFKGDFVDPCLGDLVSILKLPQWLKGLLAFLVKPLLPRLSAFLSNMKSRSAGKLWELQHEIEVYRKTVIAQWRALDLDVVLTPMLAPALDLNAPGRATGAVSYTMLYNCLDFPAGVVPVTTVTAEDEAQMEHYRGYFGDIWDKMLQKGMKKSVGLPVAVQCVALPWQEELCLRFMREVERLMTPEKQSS
Procedure, shortened: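 Human recombinant FAAH (0.9 µg/well) in 125 mM Tris pH 9.0 with 1 mM EDTA and 0.1 mg/ml BSA at room temperature. Substrate was AMC arachidonoylamide, final 10 µM. Compound range 200–0.0128 µM. Fluorescence (ex 340/em 460 nm) read after 30 min with no-enzyme blanks subtracted. IC50 from sigmoidal dose-response fit.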

[2] = biological target: Cannabinoid receptor 2 (Homo sapiens) (UniProt P34972); test: Displacement of [3H]CP55,940 from human CB2 receptor expressed in CHOK1 cell membranes at 10 uM after 90 mins relative to control
Procedure, shortened: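 Membranes expressing hCB1 or hCB2 were incubated in 50 mM Tris-HCl, 2.5 mM EDTA, 5 mM MgCl2 with fatty-acid-free BSA, pH 7.4. Incubation with compound and 0.5 nM [3H]CP55,940 for 90 min at 30 °C. Nonspecific binding defined with 10 µM […]. Samples were filtered on GF/B, washed twelve times with ice-cold buffer, and radioactivity counted.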

[3] = test system: Mus musculus; test: Antinociceptive activity in po dosed oxaliplatin-induced neuropathic pain 4r5CD-1 albino mouse model assessed as pain relief treated on day 15 post oxaliplatin treatment by cold plate test; type: functional, organism-based
Procedure, shortened: (§1)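 Male CD-1 mice (22–25 g) received oxaliplatin 2.4 mg/kg i.p. in 5% glucose on days 1-2, 5-9, 12-14. On day 15 a single p.o. dose (10 or 30 mg/kg) suspended in CMC was given. Cold plate at 4 °C ± 1 °C, 60 s cut-off, latency to first paw lick or lift timed after dosing. 10 mice per group over 2 sets, mean ± S.E.M., one-way ANOVA with Bonferroni.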

[4] = test system: Mus musculus; test: Antinociceptive activity in oxaliplatin-induced neuropathic pain 4r5CD-1 albino mouse model assessed as reduction in licking latency at 10 mg/kg, po treated on day 15 post oxaliplatin treatment measure at 30 mins post dose by cold plate test; type: functional, organism-based; procedure, shortened: as §1
[5] = test system: Mus musculus; test: Antinociceptive activity in oxaliplatin-induced neuropathic pain 4r5CD-1 albino mouse model assessed as reduction in licking latency at 30 mg/kg, po treated on day 15 post oxaliplatin treatment measure at 30 to 45 mins post dose by cold plate test; type: functional, organism-based; procedure, shortened: as §1
[6] = test system: Mus musculus; test: Antinociceptive activity in oxaliplatin-induced neuropathic pain 4r5CD-1 albino mouse model assessed as reduction in cold allodynia at 30 mg/kg, po cotreated with oxaliplatin on day 1 to 14 measured on day 7 and 15 by cold plate test; type: functional, organism-based
Procedure, shortened: (§2)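 Male CD-1 mice (22–25 g) given oxaliplatin 2.4 mg/kg i.p. in 5% glucose on days 1-2, 5-9, 12-14. Compound suspended in CMC, 30 mg/kg p.o., given on the same schedule. Cold plate held at 4 °C ± 1 °C, 60 s cut-off. Latency to first hind-paw lifting or licking recorded on days 7 and 15, 24 h after the last dose. 10 mice per group over 2 sets, mean ± S.E.M.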

[7] = test system: Mus musculus; test: Antinociceptive activity in oxaliplatin-induced 4r5CD-1 albino mouse assessed as […] pain relief at 30 mg/kg, po cotreated with oxaliplatin on day 1 to 14 measured up to 24 hrs post last on day 15 by cold plate test; type: functional, organism-based; procedure, shortened: as §2
[8] = test system: Mus musculus; test: Effect on 2-AG level in brain of oxaliplatin-induced neuropathic pain 4r5CD-1 albino mouse model at 30 mg/kg, po measured at 1 hr post last dose on day 15 by LC-MS/MS analysis; type: functional, organism-based
Procedure, shortened: (§3)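 Mice received oxaliplatin 2.4 mg/kg i.p. plus compound 30 mg/kg p.o. or vehicle for 14 days. On day 15 they were decapitated 1 h after the last dose. Brain and spinal cord were washed in PBS and snap-frozen. 2-AG was quantified by LC-MS/MS.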

[9] = test system: Mus musculus; test: Effect on 2-AG level in spinal cord of oxaliplatin-induced neuropathic pain 4r5CD-1 albino mouse model at 30 mg/kg, po measured at 1 hr post last dose on day 15 by LC-MS/MS analysis; type: functional, organism-based; procedure, shortened: as §3
[10] = biological target: T2, Monoglyceride lipase (Homo sapiens) (UniProt Q99685); conditions: 20 uM
T2 sequence (whole entry): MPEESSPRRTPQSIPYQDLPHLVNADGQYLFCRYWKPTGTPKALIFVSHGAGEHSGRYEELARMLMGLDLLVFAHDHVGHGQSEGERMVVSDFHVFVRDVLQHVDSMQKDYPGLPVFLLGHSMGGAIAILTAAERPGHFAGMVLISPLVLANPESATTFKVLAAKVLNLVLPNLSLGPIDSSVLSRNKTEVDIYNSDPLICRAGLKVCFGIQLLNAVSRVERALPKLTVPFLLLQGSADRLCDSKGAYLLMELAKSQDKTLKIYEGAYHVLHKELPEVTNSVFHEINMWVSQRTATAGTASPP

[11] = biological target: T2, Monoglyceride lipase (Homo sapiens); conditions: 20 uM; remark: listed apart in the source

Chain of Cannabinoid receptor 2 (Homo sapiens) (P34972 whole entry): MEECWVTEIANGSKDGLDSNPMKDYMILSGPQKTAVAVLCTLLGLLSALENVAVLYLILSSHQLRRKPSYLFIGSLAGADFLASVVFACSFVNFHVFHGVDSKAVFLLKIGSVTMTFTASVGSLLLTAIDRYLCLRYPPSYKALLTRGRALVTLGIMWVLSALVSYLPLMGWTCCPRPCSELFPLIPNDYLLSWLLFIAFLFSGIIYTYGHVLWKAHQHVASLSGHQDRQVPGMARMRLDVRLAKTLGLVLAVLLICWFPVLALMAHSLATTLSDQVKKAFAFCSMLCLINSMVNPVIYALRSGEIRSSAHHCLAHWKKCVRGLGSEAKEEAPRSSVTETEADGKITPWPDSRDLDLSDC

inhibition [1]: 7% | inhibition [2]: 35% | inhibition [10]: Active | inhibition [11]: Active
SMILES: Cc1cccc(Cn2nc(C(=O)N3CCC(Cc4ccccc4)CC3)cc2-c2ccc(O)cc2)c1
Activity [3]: Dose-dependent effect | Activity [4]: Active | Activity [5]: Active | Activity [6]: Active | Activity [7]: Active | Activity [8]: inactive | Activity [9]: inactive
